{"source": "ChEMBL document CHEMBL1122376", "about": "“Pyrazolo[3,4-d]pyrimidine ribonucleosides as anticoccidials. 3. Synthesis and activity of some nucleosides of 4-[(arylalkenyl)thio]pyrazolo[3,4-d]pyrimidines” (1983)", "type_in_all_cases": "functional", "key": {"Eimeria tenella [1]": {"system": "Eimeria tenella", "experiment": "In vivo anti-coccidial activity expressed as number of the chicks cleared of Eimeria tenella lesions out of a group of five, at 25 ppm in the diet.", "procedure,_shortened": "(§1)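 Week-old chicks, given compound in the diet. E. tenella (Weybridge strain) infection given together with E. acervulina (Ongar strain).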"}, "Eimeria tenella [2]": {"system": "Eimeria tenella", "experiment": "In vitro inhibitory activity against Eimeria tenella in embryonic chick liver cells.", "procedure,_shortened": "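E. tenella, Weybridge strain, grown in vitro in embryonic chick liver cells.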"}, "Eimeria tenella [3]": {"system": "Eimeria tenella", "experiment": "In vivo anti-coccidial activity expressed as number of the chicks cleared of Eimeria tenella lesions out of a group of five, at 50 ppm in the diet.", "procedure,_shortened": "as §1"}, "Eimeria tenella [4]": {"system": "Eimeria tenella", "experiment": "In vivo anti-coccidial activity expressed as number of the chicks cleared of Eimeria tenella lesions out of a group of five, at 200 ppm in the diet.", "procedure,_shortened": "as §1"}, "Eimeria tenella [5]": {"system": "Eimeria tenella", "experiment": "In vivo anti-coccidial activity expressed as number of the chicks cleared of Eimeria tenella lesions out of a group of five, at 100 ppm in the diet.", "procedure,_shortened": "as §1"}, "Eimeria tenella [6]": {"system": "Eimeria tenella", "experiment": "In vivo anti-coccidial activity expressed as number of the chicks cleared of Eimeria tenella lesions out of a group of five, at 400 ppm in the diet.", "procedure,_shortened": "as §1"}, "Eimeria tenella [7]": {"system": "Eimeria tenella", "experiment": "In vivo anti-coccidial activity expressed as number of the chicks cleared of Eimeria tenella lesions out of a group of five, at 25 ppm in the diet;At 12.5 p.p.m. no chicks were cleared.", "procedure,_shortened": "as §1"}, "Eimeria tenella [8]": {"system": "Eimeria tenella", "experiment": "In vivo anti-coccidial activity expressed as number of the chicks cleared of Eimeria tenella lesions out of a group of five, at 200 ppm in the diet;one chick out of a group of 5 died and contained lesions due to the parasite."}, "Eimeria tenella [9]": {"system": "Eimeria tenella", "experiment": "In vivo anti-coccidial activity expressed as number of the chicks cleared of Eimeria tenella lesions out of a group of five, at 12.5 ppm in the diet.", "procedure,_shortened": "as §1"}, "Eimeria tenella [10]": {"system": "Eimeria tenella", "experiment": "In vivo anti-coccidial activity expressed as number of the chicks cleared of Eimeria tenella lesions out of a group of five, at 300 ppm in the diet.", "procedure,_shortened": "as §1"}, "Eimeria tenella [11]": {"system": "Eimeria tenella", "experiment": "In vivo anti-coccidial activity expressed as number of the chicks cleared of Eimeria tenella lesions out of a group of five, at 200 ppm in the diet;one chick out of 5 died and contained lesions due to the parasite."}, "Eimeria tenella [12]": {"system": "Eimeria tenella", "experiment": "In vivo anti-coccidial activity expressed as number of the chicks cleared of Eimeria tenella lesions out of a group of five, at 25 ppm in the diet;At 12.5 ppm, no chicks were cleared.", "procedure,_shortened": "as §1"}}}
{"smiles": "CC(=O)OC[C@H]1O[C@@H](n2ncc3c(SC/C=C/c4ccccc4)ncnc32)[C@H](OC(C)=O)[C@@H]1OC(C)=O", "values": [{"measurement": "Activity", "setting": "Eimeria tenella [1]", "result": 1}, {"measurement": "MIC", "setting": "Eimeria tenella [2]", "result": 1.25, "unit": "mg/L"}, {"measurement": "Activity", "setting": "Eimeria tenella [3]", "result": 5}, {"measurement": "Activity", "setting": "Eimeria tenella [4]", "result": 5}]}
{"smiles": "OC[C@H]1OC(n2ncc3c(SC/C=C/c4ccc(OCc5ccccc5)cc4)ncnc32)[C@H](O)[C@@H]1O", "note": "(stereo partly drawn)", "values": [{"measurement": "Activity", "setting": "Eimeria tenella [1]", "result": 1}, {"measurement": "MIC", "setting": "Eimeria tenella [2]", "result": 1.25, "unit": "mg/L"}, {"measurement": "Activity", "setting": "Eimeria tenella [5]", "result": 2}, {"measurement": "Activity", "setting": "Eimeria tenella [3]", "result": 0}, {"measurement": "Activity", "setting": "Eimeria tenella [4]", "result": 5}]}
{"smiles": "OC[C@H]1OC(n2ncc3c(SC/C=C/c4cccc(O)c4)ncnc32)[C@H](O)[C@@H]1O", "note": "(stereo partly drawn)", "values": [{"measurement": "Activity", "setting": "Eimeria tenella [6]", "result": 0}, {"measurement": "MIC", "setting": "Eimeria tenella [2]", "result": 20, "unit": "mg/L"}]}
{"smiles": "COc1cc(/C=C/CSc2ncnc3c2cnn3C2O[C@H](CO)[C@@H](O)[C@H]2O)cc(OC)c1OC", "note": "(stereo partly drawn)", "values": [{"measurement": "Activity", "setting": "Eimeria tenella [6]", "result": 5}, {"measurement": "MIC", "setting": "Eimeria tenella [2]", "result": 0.31, "unit": "mg/L"}, {"measurement": "Activity", "setting": "Eimeria tenella [5]", "result": 2}, {"measurement": "Activity", "setting": "Eimeria tenella [4]", "result": 5}]}
{"smiles": "OC[C@H]1OC(n2ncc3c(SC/C=C/c4ccccc4)ncnc32)[C@H](O)[C@@H]1O", "note": "(stereo partly drawn)", "values": [{"measurement": "MIC", "setting": "Eimeria tenella [2]", "result": 0.078, "unit": "mg/L"}, {"measurement": "Activity", "setting": "Eimeria tenella [7]", "result": 5}, {"measurement": "Activity", "setting": "Eimeria tenella [5]", "result": 5}, {"measurement": "Activity", "setting": "Eimeria tenella [3]", "result": 5}, {"measurement": "Activity", "setting": "Eimeria tenella [4]", "result": 5}]}
{"smiles": "Cc1ccc(/C=C/CSc2ncnc3c2cnn3C2O[C@H](CO)[C@@H](O)[C@H]2O)cc1", "note": "(stereo partly drawn)", "values": [{"measurement": "MIC", "setting": "Eimeria tenella [2]", "result": 5, "unit": "mg/L"}, {"measurement": "Activity", "setting": "Eimeria tenella [8]", "result": 0}]}
{"smiles": "OC[C@H]1OC(n2ncc3c(SC/C=C/C=C/c4ccccc4)ncnc32)[C@H](O)[C@@H]1O", "note": "(stereo partly drawn)", "values": [{"measurement": "Activity", "setting": "Eimeria tenella [1]", "result": 1}, {"measurement": "MIC", "setting": "Eimeria tenella [2]", "result": 0.019, "unit": "mg/L"}, {"measurement": "Activity", "setting": "Eimeria tenella [3]", "result": 5}, {"measurement": "Activity", "setting": "Eimeria tenella [4]", "result": 5}]}
{"smiles": "O=P(O)(O)OC[C@H]1OC(n2ncc3c(SC/C=C/c4ccccc4)ncnc32)[C@H](O)[C@@H]1O", "note": "(stereo partly drawn)", "values": [{"measurement": "Activity", "setting": "Eimeria tenella [9]", "result": 0}, {"measurement": "Activity", "setting": "Eimeria tenella [1]", "result": 5}, {"measurement": "MIC", "setting": "Eimeria tenella [2]", "result": 0.012, "unit": "mg/L"}, {"measurement": "Activity", "setting": "Eimeria tenella [5]", "result": 5}, {"measurement": "Activity", "setting": "Eimeria tenella [3]", "result": 5}, {"measurement": "Activity", "setting": "Eimeria tenella [4]", "result": 5}]}
{"smiles": "COc1ccc(/C=C/CSc2ncnc3c2cnn3C2O[C@H](CO)[C@@H](O)[C@H]2O)cc1", "note": "(stereo partly drawn)", "values": [{"measurement": "MIC", "setting": "Eimeria tenella [2]", "result": 1.25, "unit": "mg/L"}, {"measurement": "Activity", "setting": "Eimeria tenella [10]", "result": 2}]}
{"smiles": "OC[C@H]1OC(n2ncc3c(SC/C=C/c4ccc(Cl)cc4)ncnc32)[C@H](O)[C@@H]1O", "note": "(stereo partly drawn)", "values": [{"measurement": "Activity", "setting": "Eimeria tenella [1]", "result": 0}, {"measurement": "MIC", "setting": "Eimeria tenella [2]", "result": 0.31, "unit": "mg/L"}, {"measurement": "Activity", "setting": "Eimeria tenella [5]", "result": 5}, {"measurement": "Activity", "setting": "Eimeria tenella [3]", "result": 0}, {"measurement": "Activity", "setting": "Eimeria tenella [4]", "result": 5}]}
{"smiles": "OC[C@H]1OC(n2ncc3c(SC/C=C/c4cccc(Br)c4)ncnc32)[C@H](O)[C@@H]1O", "note": "(stereo partly drawn)", "values": [{"measurement": "Activity", "setting": "Eimeria tenella [1]", "result": 1}, {"measurement": "MIC", "setting": "Eimeria tenella [2]", "result": 5, "unit": "mg/L"}, {"measurement": "Activity", "setting": "Eimeria tenella [5]", "result": 5}, {"measurement": "Activity", "setting": "Eimeria tenella [3]", "result": 4}, {"measurement": "Activity", "setting": "Eimeria tenella [4]", "result": 5}]}
{"smiles": "C=CCSc1ncnc2c1cnn2C1O[C@H](CO)[C@@H](O)[C@H]1O", "note": "(stereo partly drawn)", "values": [{"measurement": "Activity", "setting": "Eimeria tenella [1]", "result": 1}, {"measurement": "MIC", "setting": "Eimeria tenella [2]", "result": 0.019, "unit": "mg/L"}, {"measurement": "Activity", "setting": "Eimeria tenella [5]", "result": 5}, {"measurement": "Activity", "setting": "Eimeria tenella [3]", "result": 2}, {"measurement": "Activity", "setting": "Eimeria tenella [4]", "result": 5}]}
{"smiles": "OC[C@H]1OC(n2ncc3c(SC/C=C/c4cccc(C(F)(F)F)c4)ncnc32)[C@H](O)[C@@H]1O", "note": "(stereo partly drawn)", "values": [{"measurement": "Activity", "setting": "Eimeria tenella [11]", "result": 1}, {"measurement": "MIC", "setting": "Eimeria tenella [2]", "result": 5, "unit": "mg/L"}]}
{"smiles": "OC[C@H]1OC(n2ncc3c(S)ncnc32)[C@H](O)[C@@H]1O", "note": "(stereo partly drawn)", "values": [{"measurement": "MIC", "setting": "Eimeria tenella [2]", "result": 0.31, "unit": "mg/L"}, {"measurement": "Activity", "setting": "Eimeria tenella [4]", "result": 2}]}
{"smiles": "OC[C@H]1OC(n2ncc3c(SCC#Cc4ccccc4)ncnc32)[C@H](O)[C@@H]1O", "note": "(stereo partly drawn)", "values": [{"measurement": "Activity", "setting": "Eimeria tenella [1]", "result": 1}, {"measurement": "MIC", "setting": "Eimeria tenella [2]", "result": 0.019, "unit": "mg/L"}, {"measurement": "Activity", "setting": "Eimeria tenella [5]", "result": 2}, {"measurement": "Activity", "setting": "Eimeria tenella [3]", "result": 0}, {"measurement": "Activity", "setting": "Eimeria tenella [4]", "result": 5}]}
{"smiles": "OC[C@H]1OC(n2ncc3c(SC/C=C\\c4ccccc4)ncnc32)[C@H](O)[C@@H]1O", "note": "(stereo partly drawn)", "values": [{"measurement": "Activity", "setting": "Eimeria tenella [12]", "result": 0}, {"measurement": "MIC", "setting": "Eimeria tenella [2]", "result": "> 20", "unit": "mg/L"}, {"measurement": "Activity", "setting": "Eimeria tenella [5]", "result": 0}, {"measurement": "Activity", "setting": "Eimeria tenella [3]", "result": 0}]}
{"smiles": "C/C=C/CSc1ncnc2c1cnn2C1O[C@H](CO)[C@@H](O)[C@H]1O", "note": "(stereo partly drawn)", "values": [{"measurement": "Activity", "setting": "Eimeria tenella [1]", "result": 0}, {"measurement": "MIC", "setting": "Eimeria tenella [2]", "result": 0.019, "unit": "mg/L"}, {"measurement": "Activity", "setting": "Eimeria tenella [5]", "result": 4}, {"measurement": "Activity", "setting": "Eimeria tenella [3]", "result": 0}, {"measurement": "Activity", "setting": "Eimeria tenella [4]", "result": 5}]}
{"smiles": "OC[C@H]1OC(n2ncc3c(SC/C=C/c4ccc(Cl)c(Cl)c4)ncnc32)[C@H](O)[C@@H]1O", "note": "(stereo partly drawn)", "values": [{"measurement": "MIC", "setting": "Eimeria tenella [2]", "result": 0.31, "unit": "mg/L"}, {"measurement": "Activity", "setting": "Eimeria tenella [4]", "result": 2}]}
{"smiles": "COc1ccccc1/C=C/CSc1ncnc2c1cnn2C1O[C@H](CO)[C@@H](O)[C@H]1O", "note": "(stereo partly drawn)", "values": [{"measurement": "MIC", "setting": "Eimeria tenella [2]", "result": 1.25, "unit": "mg/L"}, {"measurement": "Activity", "setting": "Eimeria tenella [10]", "result": 1}]}
{"smiles": "OC[C@H]1OC(n2ncc3c(SC/C=C/c4ccc(Cl)cc4Cl)ncnc32)[C@H](O)[C@@H]1O", "note": "(stereo partly drawn)", "values": [{"measurement": "MIC", "setting": "Eimeria tenella [2]", "result": 1.25, "unit": "mg/L"}, {"measurement": "Activity", "setting": "Eimeria tenella [4]", "result": 2}]}
